Experimental findings from ChEMBL document CHEMBL5696442, “Discovery of type II inhibitors of TGFβ-activated kinase 1 (TAK1) and mitogen-activated protein kinase kinase kinase kinase 2 (MAP4K2)” (J Med Chem, 2015) are described below.

The target in data set [1] is Tyrosine-protein kinase Fes/Fps (Homo sapiens, UniProt P07332). Nature of the data set: Inhibition of FES Lys1 labeling site in human Huh-7 cell lysate at 1 uM by KiNativ Profiling analysis relative to control. Type of data set: subcellular.
Data set [2] is described as follows: AUC last in Swiss albino mouse at 10 mg/kg, po measured upto 24 hrs by LC/MS/MS analysis. It is filed as ADME, organism-based. The following applies: in vivo.
Data set [3] has as its target Cyclin-dependent kinase 9 (Homo sapiens) (UniProt P50750). Briefly: Inhibition of CDK9 Lys2 labeling site in human A-375 cells at 0.05 uM by KiNativ Profiling analysis relative to control. Type of data set: cell-based.
In data set [4] the target is Misshapen-like kinase 1 (Homo sapiens) (UniProt Q8N4C8). Briefly: Inhibition of ZC3 Lys2 labeling site in human A-375 cells at 0.5 uM by KiNativ Profiling analysis relative to control. It is filed as cell-based.
Data set [5] deals with Calcium/calmodulin-dependent protein kinase type II subunit delta (Homo sapiens) (UniProt Q13557). Briefly: Inhibition of CaMK2d Lys1 labeling site in human A-375 cells at 0.5 uM by KiNativ Profiling analysis relative to control. It is filed as cell-based. In outline: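 Live A375 melanoma cells were treated with compound at 5 or 0.5 μM. The cells were then lysed, and the lysates were labeled with a lysine-reactive ATP or ADP-biotin acyl probe (KiNativ). Inhibition is the compound's protection of each kinase labeling-site peptide from probe labeling, relative to untreated control.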

Data set [6] addresses Serine/threonine-protein kinase Nek6 (Homo sapiens) (UniProt Q9HC98). Nature of the data set: Inhibition of NEK6 Lys2 labeling site in human A-375 cells at 0.5 uM by KiNativ Profiling analysis relative to control. Type of data set: cell-based.
Data set [7] deals with Diacylglycerol kinase alpha (Homo sapiens) (UniProt P23743). Briefly: Inhibition of DGKA ATP labeling site harbouring in human A-375 cells at 0.05 uM by KiNativ Profiling analysis relative to control. Type of data set: cell-based.
Data set [8] concerns the target T1, Serine/threonine-protein kinase Nek9 (Homo sapiens) (UniProt Q8TD19).
T1 sequence (whole entry): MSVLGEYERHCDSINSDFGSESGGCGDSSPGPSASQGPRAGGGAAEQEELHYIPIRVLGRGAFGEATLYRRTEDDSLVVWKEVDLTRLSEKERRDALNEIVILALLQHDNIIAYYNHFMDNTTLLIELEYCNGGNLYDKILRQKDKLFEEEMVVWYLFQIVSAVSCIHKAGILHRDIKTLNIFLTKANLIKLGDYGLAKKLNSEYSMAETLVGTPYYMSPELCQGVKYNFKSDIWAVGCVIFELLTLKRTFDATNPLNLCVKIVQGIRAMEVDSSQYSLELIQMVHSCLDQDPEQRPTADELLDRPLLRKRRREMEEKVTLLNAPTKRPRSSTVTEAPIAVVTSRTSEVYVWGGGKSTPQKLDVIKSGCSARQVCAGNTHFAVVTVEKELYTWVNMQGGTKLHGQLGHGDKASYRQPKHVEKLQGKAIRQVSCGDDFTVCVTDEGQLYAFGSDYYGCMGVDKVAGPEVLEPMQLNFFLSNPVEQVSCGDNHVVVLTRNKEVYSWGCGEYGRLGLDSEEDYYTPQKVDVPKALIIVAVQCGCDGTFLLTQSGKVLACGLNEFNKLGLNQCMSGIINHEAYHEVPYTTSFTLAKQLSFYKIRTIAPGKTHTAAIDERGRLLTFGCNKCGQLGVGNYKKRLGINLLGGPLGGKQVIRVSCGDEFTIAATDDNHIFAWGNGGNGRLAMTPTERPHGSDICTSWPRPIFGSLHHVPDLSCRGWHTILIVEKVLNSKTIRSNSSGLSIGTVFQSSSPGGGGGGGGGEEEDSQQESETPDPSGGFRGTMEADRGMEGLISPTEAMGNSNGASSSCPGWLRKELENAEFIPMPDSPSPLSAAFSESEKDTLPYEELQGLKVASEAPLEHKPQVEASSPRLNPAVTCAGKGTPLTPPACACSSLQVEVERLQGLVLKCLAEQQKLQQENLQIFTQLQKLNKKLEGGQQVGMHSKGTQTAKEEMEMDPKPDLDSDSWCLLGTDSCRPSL
Nature of the data set: Inhibition of NEK9 Lys1 labeling site harbouring RTEDDSLVVWKEVDLTR in human A-375 cells at 0.05 uM by KiNativ Profiling analysis relative to control. Type of data set: cell-based.

For data set [9], the target named is Mitogen-activated protein kinase 10 (Homo sapiens, UniProt P53779). Briefly: Inhibition of JNK3 Lys2 labeling site in human A-375 cells at 5 uM by KiNativ Profiling analysis relative to control. It is filed as cell-based.
Data set [10] addresses RAC-beta serine/threonine-protein kinase (Homo sapiens) (UniProt P31751). Nature of the data set: Inhibition of AKT2 ATP Loop labeling site in human A-375 cells at 0.05 uM by KiNativ Profiling analysis relative to control. Type of data set: cell-based.
The target of data set [11] is Phosphatidylinositol 3-kinase catalytic subunit type 3 (Homo sapiens) (UniProt Q8NEB9). Nature of the data set: Inhibition of PIK3C3 ATP labeling site in human A-375 cells at 0.5 uM by KiNativ Profiling analysis relative to control. It is filed as cell-based.
Data set [12] deals with Serine/threonine-protein kinase WNK2 (Homo sapiens) (UniProt Q9Y3S1). Briefly: Inhibition of Wnk2 ATP Loop labeling site in human A-375 cells at 0.5 uM by KiNativ Profiling analysis relative to control. Type of data set: cell-based.
For data set [13], the target named is T2, Aurora kinase C (Homo sapiens) (UniProt Q9UQB9).
T2 sequence (whole entry): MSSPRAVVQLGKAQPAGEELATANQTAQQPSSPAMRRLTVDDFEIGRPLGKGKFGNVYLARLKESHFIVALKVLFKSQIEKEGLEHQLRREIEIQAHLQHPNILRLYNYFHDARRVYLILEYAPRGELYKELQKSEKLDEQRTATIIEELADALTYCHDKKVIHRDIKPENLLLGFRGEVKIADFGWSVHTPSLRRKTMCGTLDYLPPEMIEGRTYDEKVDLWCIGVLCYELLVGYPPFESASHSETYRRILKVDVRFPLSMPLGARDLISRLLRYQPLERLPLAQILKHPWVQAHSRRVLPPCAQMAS
Briefly: Inhibition of AurC ATP Loop labeling site in human A-375 cells at 0.5 uM by KiNativ Profiling analysis relative to control. Type of data set: cell-based. In outline:
(§1)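 Live A375 melanoma cells were treated with compound at 5 or 0.5 μM, then lysed. The lysates were labeled with a lysine-reactive ATP or ADP-biotin probe. Kinase protection from probe labeling was measured by KiNativ.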

In data set [14] the target is 5'-AMP-activated protein kinase catalytic subunit alpha-1 (Homo sapiens) (UniProt Q13131). Briefly: Inhibition of AMPKa1 ATP Loop labeling site in human A-375 cells at 0.5 uM by KiNativ Profiling analysis relative to control. Type of data set: cell-based. In outline:
as §1

Data set [15] deals with Serine/threonine-protein kinase WNK3 (Homo sapiens) (UniProt Q9BYP7). Nature of the data set: Inhibition of Wnk3 Lys2 labeling site in human A-375 cells at 0.5 uM by KiNativ Profiling analysis relative to control. Type of data set: cell-based.
Serine/threonine-protein kinase WNK3 (Homo sapiens), sequence (Q9BYP7 whole entry): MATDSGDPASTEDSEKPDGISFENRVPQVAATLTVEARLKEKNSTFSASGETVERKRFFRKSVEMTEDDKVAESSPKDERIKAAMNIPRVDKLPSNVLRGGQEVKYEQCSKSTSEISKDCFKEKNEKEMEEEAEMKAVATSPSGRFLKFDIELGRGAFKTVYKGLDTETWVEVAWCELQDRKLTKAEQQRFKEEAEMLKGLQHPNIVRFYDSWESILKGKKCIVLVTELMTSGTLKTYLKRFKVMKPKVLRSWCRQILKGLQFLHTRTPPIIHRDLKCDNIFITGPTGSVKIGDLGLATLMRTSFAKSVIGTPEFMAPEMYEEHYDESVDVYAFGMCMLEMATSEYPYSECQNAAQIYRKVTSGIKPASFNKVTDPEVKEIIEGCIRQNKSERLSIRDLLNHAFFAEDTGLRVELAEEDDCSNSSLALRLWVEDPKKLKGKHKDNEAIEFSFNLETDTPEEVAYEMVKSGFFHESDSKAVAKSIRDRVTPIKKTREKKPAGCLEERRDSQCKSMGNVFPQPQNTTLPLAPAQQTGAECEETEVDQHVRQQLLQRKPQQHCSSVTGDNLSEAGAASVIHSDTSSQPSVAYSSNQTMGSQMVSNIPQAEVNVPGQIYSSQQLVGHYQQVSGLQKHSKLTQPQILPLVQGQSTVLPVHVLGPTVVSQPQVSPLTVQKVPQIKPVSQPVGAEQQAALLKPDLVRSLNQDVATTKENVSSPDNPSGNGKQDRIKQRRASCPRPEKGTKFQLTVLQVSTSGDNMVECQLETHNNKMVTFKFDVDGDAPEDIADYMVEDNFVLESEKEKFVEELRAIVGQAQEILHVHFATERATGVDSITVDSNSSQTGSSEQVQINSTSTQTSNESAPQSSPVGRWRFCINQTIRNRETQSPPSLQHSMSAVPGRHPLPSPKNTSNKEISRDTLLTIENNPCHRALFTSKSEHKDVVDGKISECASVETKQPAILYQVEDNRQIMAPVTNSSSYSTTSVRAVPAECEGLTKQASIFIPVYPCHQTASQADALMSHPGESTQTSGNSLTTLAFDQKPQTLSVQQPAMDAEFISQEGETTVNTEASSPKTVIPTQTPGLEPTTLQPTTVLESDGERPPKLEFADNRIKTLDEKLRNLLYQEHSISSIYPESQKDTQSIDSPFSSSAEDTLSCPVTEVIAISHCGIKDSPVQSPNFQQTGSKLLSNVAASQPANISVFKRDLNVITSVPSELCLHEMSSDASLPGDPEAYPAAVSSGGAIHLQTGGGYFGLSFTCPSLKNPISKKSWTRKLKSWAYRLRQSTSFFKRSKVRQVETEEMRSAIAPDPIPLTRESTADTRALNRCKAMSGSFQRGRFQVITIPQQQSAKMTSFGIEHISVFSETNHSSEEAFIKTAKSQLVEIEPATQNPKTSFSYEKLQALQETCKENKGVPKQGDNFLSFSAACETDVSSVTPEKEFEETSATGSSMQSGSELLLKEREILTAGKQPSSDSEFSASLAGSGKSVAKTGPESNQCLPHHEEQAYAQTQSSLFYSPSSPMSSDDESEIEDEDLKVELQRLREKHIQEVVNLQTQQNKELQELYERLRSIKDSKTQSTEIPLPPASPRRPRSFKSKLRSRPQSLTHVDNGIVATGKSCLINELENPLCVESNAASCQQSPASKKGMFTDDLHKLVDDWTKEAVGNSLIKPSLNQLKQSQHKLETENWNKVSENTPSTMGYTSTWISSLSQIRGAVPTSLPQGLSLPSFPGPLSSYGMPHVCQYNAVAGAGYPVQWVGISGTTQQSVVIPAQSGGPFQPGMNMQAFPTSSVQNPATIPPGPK

5'-AMP-activated protein kinase catalytic subunit alpha-1 (Homo sapiens), sequence (Q13131 whole entry, looked up): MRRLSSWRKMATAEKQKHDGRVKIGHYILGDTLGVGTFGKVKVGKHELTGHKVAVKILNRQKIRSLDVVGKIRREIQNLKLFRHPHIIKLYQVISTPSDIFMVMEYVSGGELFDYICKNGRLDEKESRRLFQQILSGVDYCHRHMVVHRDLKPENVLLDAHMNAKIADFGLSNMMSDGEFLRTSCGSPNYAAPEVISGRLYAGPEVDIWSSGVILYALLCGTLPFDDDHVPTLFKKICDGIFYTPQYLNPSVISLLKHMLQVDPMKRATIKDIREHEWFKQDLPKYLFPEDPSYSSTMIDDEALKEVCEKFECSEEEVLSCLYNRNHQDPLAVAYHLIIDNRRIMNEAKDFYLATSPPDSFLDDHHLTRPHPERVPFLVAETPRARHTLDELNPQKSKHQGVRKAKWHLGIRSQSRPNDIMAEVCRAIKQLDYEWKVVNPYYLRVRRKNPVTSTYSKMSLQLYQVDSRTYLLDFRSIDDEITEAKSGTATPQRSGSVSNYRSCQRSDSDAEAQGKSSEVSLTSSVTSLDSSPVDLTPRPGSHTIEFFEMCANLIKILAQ
Serine/threonine-protein kinase WNK2 (Homo sapiens), sequence (Q9Y3S1 whole entry): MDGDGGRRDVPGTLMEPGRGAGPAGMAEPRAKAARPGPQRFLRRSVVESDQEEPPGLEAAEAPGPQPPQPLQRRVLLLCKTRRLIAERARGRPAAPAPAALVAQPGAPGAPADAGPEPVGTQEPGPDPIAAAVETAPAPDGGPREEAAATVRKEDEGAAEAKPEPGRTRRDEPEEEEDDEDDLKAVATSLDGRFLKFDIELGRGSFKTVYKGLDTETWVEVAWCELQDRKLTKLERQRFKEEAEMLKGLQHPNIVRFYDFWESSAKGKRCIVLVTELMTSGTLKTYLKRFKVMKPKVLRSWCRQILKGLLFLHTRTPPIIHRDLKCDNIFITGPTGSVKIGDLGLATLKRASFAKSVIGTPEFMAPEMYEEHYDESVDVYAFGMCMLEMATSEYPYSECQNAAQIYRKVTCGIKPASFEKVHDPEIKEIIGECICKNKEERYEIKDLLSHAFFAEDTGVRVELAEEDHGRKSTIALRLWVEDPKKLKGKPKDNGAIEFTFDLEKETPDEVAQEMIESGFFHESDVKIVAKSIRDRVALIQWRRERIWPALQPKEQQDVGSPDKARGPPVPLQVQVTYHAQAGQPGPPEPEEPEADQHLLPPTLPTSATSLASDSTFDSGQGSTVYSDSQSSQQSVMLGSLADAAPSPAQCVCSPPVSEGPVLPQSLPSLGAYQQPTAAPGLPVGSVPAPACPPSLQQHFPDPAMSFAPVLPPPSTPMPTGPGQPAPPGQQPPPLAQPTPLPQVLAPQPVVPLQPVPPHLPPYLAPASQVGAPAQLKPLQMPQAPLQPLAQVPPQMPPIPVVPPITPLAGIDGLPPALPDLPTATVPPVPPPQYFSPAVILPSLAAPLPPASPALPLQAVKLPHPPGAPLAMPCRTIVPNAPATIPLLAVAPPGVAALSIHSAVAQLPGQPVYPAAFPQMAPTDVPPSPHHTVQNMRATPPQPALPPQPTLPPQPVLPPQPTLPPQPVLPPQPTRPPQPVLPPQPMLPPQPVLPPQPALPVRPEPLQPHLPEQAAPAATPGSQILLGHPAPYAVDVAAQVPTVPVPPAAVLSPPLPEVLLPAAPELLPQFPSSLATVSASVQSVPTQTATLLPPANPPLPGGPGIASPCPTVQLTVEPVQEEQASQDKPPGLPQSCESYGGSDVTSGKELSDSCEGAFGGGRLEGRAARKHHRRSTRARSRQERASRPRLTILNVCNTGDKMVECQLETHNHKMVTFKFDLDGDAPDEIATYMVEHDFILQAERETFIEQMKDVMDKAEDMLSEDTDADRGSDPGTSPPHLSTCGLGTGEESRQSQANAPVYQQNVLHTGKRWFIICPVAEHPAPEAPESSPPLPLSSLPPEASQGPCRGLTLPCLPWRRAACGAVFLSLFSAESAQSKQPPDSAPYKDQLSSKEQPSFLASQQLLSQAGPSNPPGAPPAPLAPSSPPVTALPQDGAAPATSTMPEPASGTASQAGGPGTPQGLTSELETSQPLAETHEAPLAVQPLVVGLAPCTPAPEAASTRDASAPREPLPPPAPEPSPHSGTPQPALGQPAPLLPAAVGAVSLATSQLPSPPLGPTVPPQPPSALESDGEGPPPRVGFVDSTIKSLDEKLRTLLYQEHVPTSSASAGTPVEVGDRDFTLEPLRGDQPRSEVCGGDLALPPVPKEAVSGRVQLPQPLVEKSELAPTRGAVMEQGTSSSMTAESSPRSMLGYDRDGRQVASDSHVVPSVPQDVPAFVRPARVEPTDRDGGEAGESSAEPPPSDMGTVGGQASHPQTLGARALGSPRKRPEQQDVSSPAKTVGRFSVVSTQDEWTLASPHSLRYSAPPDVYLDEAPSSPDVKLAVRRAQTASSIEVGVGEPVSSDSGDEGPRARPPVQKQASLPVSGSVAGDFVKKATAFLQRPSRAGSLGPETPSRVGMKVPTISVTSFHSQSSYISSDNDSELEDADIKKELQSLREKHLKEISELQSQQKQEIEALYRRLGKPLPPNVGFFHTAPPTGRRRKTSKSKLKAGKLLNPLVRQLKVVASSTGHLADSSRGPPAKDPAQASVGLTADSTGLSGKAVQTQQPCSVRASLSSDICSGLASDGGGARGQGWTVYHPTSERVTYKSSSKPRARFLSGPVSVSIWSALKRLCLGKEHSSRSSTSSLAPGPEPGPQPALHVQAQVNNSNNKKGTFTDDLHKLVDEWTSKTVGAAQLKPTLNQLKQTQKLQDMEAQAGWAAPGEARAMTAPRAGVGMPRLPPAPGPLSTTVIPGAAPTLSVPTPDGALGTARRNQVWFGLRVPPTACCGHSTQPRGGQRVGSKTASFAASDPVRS
Serine/threonine-protein kinase Nek6 (Homo sapiens), sequence (Q9HC98 whole entry): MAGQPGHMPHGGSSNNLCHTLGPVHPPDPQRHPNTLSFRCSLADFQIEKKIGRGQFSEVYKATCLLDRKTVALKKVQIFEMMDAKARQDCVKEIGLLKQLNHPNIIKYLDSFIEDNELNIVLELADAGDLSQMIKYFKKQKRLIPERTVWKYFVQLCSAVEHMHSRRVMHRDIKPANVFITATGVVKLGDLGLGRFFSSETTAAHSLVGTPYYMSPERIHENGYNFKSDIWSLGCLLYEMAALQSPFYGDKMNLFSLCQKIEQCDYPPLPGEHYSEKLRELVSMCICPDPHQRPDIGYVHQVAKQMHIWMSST

For `CNc1cc(Oc2cc(C(=O)Nc3cc(N4CCN(C)CC4)cc(C(F)(F)F)c3)ccc2C)ncn1`, in data set [1], the inhibition (in general, the drop in the measured response relative to a control, in per cent) is 11.2%.
Compound `CCN1CCN(Cc2ccc(NC(=O)c3ccc(C)c(/C=C/c4cnc5[nH]ccc5c4OC)c3)cc2C(F)(F)F)CC1` gave an AUClast in [2] of 295 ng·h/mL. For the same compound, the inhibition in data set [3] came to 10.7%; in [4], 48.1%; in [5], 26%; in data set [6], 10.7%; in data set [7] it was 14.6%; in data set [8], 18.8%. Besides, the inhibition in [9] was 76.9%; in [10], 20.9%; in [11] it was 51.6%; in data set [12], 15.3%; in data set [13], 30.2%; in data set [14], -2.7%. In addition, in data set [15], the inhibition came out at 7.9%.
Consider `CNc1cc(Oc2cc(C(=O)Nc3cc(-n4cnc(C)c4)cc(C(F)(F)F)c3)ccc2C)ncn1`, for which the inhibition in [1] came to 20%.
Compound `CCN1CCN(Cc2ccc(NC(=O)c3ccc(C)c(Oc4ccnc5[nH]ccc45)c3)cc2C(F)(F)F)CC1` came in with an AUClast in [2] of 1369 ng·h/mL. Besides, the inhibition is 15.4% in data set [3]; 70.8% in data set [4]; 8.7% in [5]; 7.8% in [6]; -8.4% in [7]; 1.8% in [8]. Moreover, the inhibition was 90.3% in [9]; -3.9% in data set [10]; 36.8% in data set [11]; 11.4% in [12]; 31.2% in data set [13]; -0.8% in data set [14]. The inhibition in data set [15] was -3%.
